From ChEMBL document CHEMBL4428115, “Molecular docking studies, biological and toxicity evaluation of dihydroisoquinoline derivatives as potential anticancer agents” (Bioorg Med Chem, 2016)
pIC50: −log10 of the molar value. Active and inactive are the calls of the source. The calls are words filed in the database; no cut-off is given here.

Columns and labels:
HL-60 [1] = experiment: Induction of apoptosis in human HL60 cells assessed as increase in late apoptotic cells at 3 ug/ml after 72 hrs by APC-Annexin V/propidium iodide staining based flow cytometry relative to control; type: functional, cell-based
Procedure, shortened: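 HL-60 (2 × 10^5 cells/mL, seeded 24 h before) treated 72 h at 3 µg/mL alongside a DMSO control. Cells suspended in APC-Annexin V in HEPES binding buffer pH 7.4 with 1.8 mM CaCl2, 15 min dark at rt, then PI at 0.1 mg/mL final. Flow cytometry: PI+/Annexin+ counted as late apoptotic/necrotic. Three experiments, mean ± SD, p≤0.05 versus control.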

Raji = experiment: Antiproliferative activity against human Raji cells; type: functional, cell-based
MCF7 [2] = experiment: Potency index, ratio of bestatin IC50 to compound IC50 for human MCF7 cells; type: functional
DU-145 = experiment: Antiproliferative activity against human DU145 cells; type: functional, cell-based
CCRF-CEM = experiment: Antiproliferative activity against human CCRF-CEM cells; type: functional, cell-based
HL-60 [3] = experiment: Antiproliferative activity against human HL60 cells after 72 hrs by MTT assay; type: functional, cell-based; settings: HL-60, 72 h
Procedure, shortened: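 Leukemia cells seeded at 1 × 10^4 per well 24 h before adding compounds (0.01–1000 µg/mL from DMSO stock), exposed 72 h. MTT (5 mg/mL stock) added for 4 h, then DMF/SDS lysis mixture; absorbance at 570 nm read after 24 h. Triplicates per experiment, 3–5 repeats; IC50 calculated per experiment, reported as mean ± SD.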

A549 = experiment: Potency index, ratio of bestatin IC50 to compound IC50 for human A549 cells; type: functional
[4] = Selectivity index, ratio of IC50 for mouse BALB/3T3 cells to IC50 for human CEM/C2 cells; type: toxicity; settings: BALB/3T3 cells versus CEM/C2 cells, read-out: Ratio IC50
[5] = Toxicity in Dunkin-Hartley guinea pig assessed as mild skin sensitization incidents at 1 % administered intradermally followed by 50% topical application in the sites of intradermal injection for 24 to 72 hrs followed by 50 % of compound challenge; design: species or system Cavia porcellus; settings: in vivo
Procedure, shortened: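 Maximization-type test: 11 treated and 6 sham control guinea pigs. Induction was an intradermal 1% suspension in peanut oil with Freund's Complete Adjuvant, then 50% topical at the injection sites, after 10% sodium lauryl sulfate pretreatment. Challenge was 50% in peanut oil on the right flank, vehicle on the left. Skin was scored at 24, 48 and 72 h.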

LNCaP = experiment: Antiproliferative activity against human LNCAP cells; type: functional, cell-based
[6] = Selectivity index, ratio of IC50 for mouse BALB/3T3 cells to IC50 for human HL60/MX2 cells; type: toxicity; settings: BALB/3T3 cells versus HL60/MX2 cells, read-out: Ratio IC50
Procedure, shortened: (§1)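 Ratio of the BALB/3T3 IC50 to the HL-60 or HL-60/MX2 IC50. Cells were plated at 1 × 10^4 per well 24 h before dosing and exposed for 72 h to 0.01–1000 µg/mL from DMSO stock. BALB/3T3 was read by SRB (TCA fix, 540 nm) and the leukemia lines by MTT (4 h, SDS/DMF lysis, 570 nm). Triplicates; 3–5 experiments.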

[7] = Acute toxicity in Balbc/cmdb mouse assessed as clinical signs at 2000 mg/kg, po administered as single dose in second stage of experiment measured immediately post dose; type: organism-based; settings: in vivo
Procedure, shortened: (§2)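 Acute toxic class method per OECD Guideline 423 / EU Method B.1 tris, run in three stages of three female Balbc/cmdb mice each. Fasted about 3 h, then given a single dose by metal stomach tube in DMSO at 0.5 mL/100 g bw. Stage doses were 300, 2000, then 2000 mg/kg bw. General and detailed clinical observations daily for 14 days; body weights recorded.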

CEM/C2 = experiment: Antiproliferative activity against human CEM/C2 cells; type: functional, cell-based
MCF7 [8] = experiment: Antiproliferative activity against human MCF7 cells after 72 hrs by SRB assay; type: functional, cell-based; settings: MCF7, 72 h
Procedure, shortened: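 Adherent cells plated at 1 × 10^4 per well 24 h before treatment, then exposed 72 h to compounds diluted from 20 mg/mL DMSO stock (0.01–1000 µg/mL). Fixed in cold 50% TCA at 4°C for 1 h, stained with 0.4% sulforhodamine B, bound dye extracted with 10 mM Tris, OD at 540 nm. Triplicates, 3–5 experiments; IC50 per experiment, mean ± SD.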

[9] = Antiproliferative activity against human LoVo/DX cells; type: functional, cell-based
[10] = Selectivity index, ratio of IC50 for human MCF10 cells to IC50 for human HL60 cells; type: toxicity; settings: MCF10 cells versus HL60 cells, read-out: Ratio IC50
Procedure, shortened: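 Selectivity index is the ratio of the IC50 for the normal line to the IC50 for the cancer line. Both IC50 values come from 72 h antiproliferative assays: SRB for adherent cells, MTT for HL-60.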

A498 = experiment: Antiproliferative activity against human A498 cells; type: functional, cell-based
[11] = Selectivity index, ratio of IC50 for mouse BALB/3T3 cells to IC50 for human MCF7 cells; type: toxicity; settings: BALB/3T3 cells versus MCF7 cells, read-out: Ratio IC50
Procedure, shortened: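 Selectivity index is the BALB/3T3 IC50 divided by the MCF-7 IC50. Both adherent lines were plated at 1 × 10^4 per well, dosed 24 h later with 0.01–1000 µg/mL (diluted from 20 mg/mL DMSO stock) for 72 h, then fixed with cold TCA and stained with SRB, reading at 540 nm. Triplicate wells; 3–5 repeat experiments.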

[12] = Selectivity index, ratio of IC50 for mouse BALB/3T3 cells to IC50 for human Jurkat cells; type: toxicity; settings: BALB/3T3 cells versus Jurkat cells, read-out: Ratio IC50
[13] = Acute toxicity in Balbc/cmdb mouse assessed as clinical signs at 2000 mg/kg, po administered as single dose in second stage of experiment measured for 14 days; type: organism-based; settings: in vivo, 336 h; procedure, shortened: as §2
[14] = Selectivity index, ratio of IC50 for mouse BALB/3T3 cells to IC50 for human DU145 cells
Jurkat = experiment: Antiproliferative activity against human Jurkat cells; type: functional, cell-based
[15] = Selectivity index, ratio of IC50 for mouse BALB/3T3 cells to IC50 for human HCV29T cells; type: toxicity; settings: BALB/3T3 cells versus HCV29T cells, read-out: Ratio IC50
HL-60 [16] = experiment: Cell cycle arrest in human HL60 cells assessed as accumulation at G0/G1 phase at 1 to 3 ug/ml after 72 hrs by propidium iodide staining based flow cytometry; type: functional
Procedure, shortened: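 HL-60 seeded at 2 × 10^5 cells/mL 24 h before treatment, exposed 72 h to 1 or 3 µg/mL, with DMSO solvent and cisplatin controls. Cells fixed in 70% ethanol at −20°C, treated with RNase 8 µg/mL at 37°C for 1 h, stained 30 min with PI 50 µg/mL at 4°C. DNA content by flow cytometry; three independent experiments, mean ± SD.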

[17] = Selectivity index, ratio of IC50 for mouse BALB/3T3 cells to IC50 for human HL60 cells; type: toxicity; settings: BALB/3T3 cells versus HL60 cells, read-out: Ratio IC50; procedure, shortened: as §1
[18] = Selectivity index, ratio of IC50 for mouse BALB/3T3 cells to IC50 for human A549 cells

In the case of CCOC(=O)C1(C(=O)OCC)Cc2cc(OCc3ccccc3)cc(OCc3ccccc3)c2C=N1, the Activity (HL-60 [1]) was “Active”, the pIC50 (Raji) was 6.22 and the “Ratio IC50” value (MCF7 [2]) was 15. It also gave a pIC50 (DU-145) of 5.12, a pIC50 (CCRF-CEM) of 6.15 and a pIC50 (HL-60 [3]) of 5.21. For the same compound, the “Ratio IC50” value (A549) was 18, the selectivity ratio [4] was 89.7 and the Activity [5] was 18.2%. The pIC50 (LNCaP) was 5.48, the selectivity ratio [6] was 7 and the Activity [7] was “Toxic”. For the same compound, the pIC50 (CEM/C2) was 6.40, the pIC50 (MCF7 [8]) was 5.02 and the pIC50 [9] was 5.39. The selectivity ratio [10] was 4 to 8, the pIC50 (A498) was 4.88 and the selectivity ratio [11] was 3.7. For the same compound, the selectivity ratio [12] was 2.5, the Activity [13] was “Non-Toxic” and the “Ratio IC50” value [14] was 4.8. For the same compound, the pIC50 (Jurkat) was 4.84, the selectivity ratio [15] was 4.1 and the Activity (HL-60 [16]) was “Active”. The selectivity ratio [17] was 5.8 and the “Ratio IC50” value [18] was 2.7.
